Data as given in ChEMBL document CHEMBL1125378, “alpha-Methyl polyamines: metabolically stable spermidine and spermine mimics capable of supporting growth in cells depleted of polyamines” (J Med Chem, 1992).

Legend:
[1] = Retention time was determined; format: ADME
[2] = system: HT-29; assay: Compound level in 72 hr DFMO (5 mM)-treated HT-29 cells after exposure to 25 uM 1,12-dimethylspermine; format: functional, cell-based; conditions: Homo sapiens, in the assay text read “120 hr” for “72 hr”
In short: (§1)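 HT29 experiment B: 5 mM DFMO for 120 h before addition and throughout a further 96 h; refed at 96 h. Cells without DFMO cultured 96 h in total. Polyamines measured as nmol/mg protein (detection limit 0.2). SD from at least four separate experiments.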

[3] = system: HT-29; assay: Compound level in 72 hr DFMO (5 mM)-treated HT-29 cells after exposure to 10 uM 1,12-dimethylspermine; format: functional, cell-based; conditions: Homo sapiens, in the assay text read “120 hr” for “72 hr”; in short: as §1
[4] = system: L1210; assay: Compound level in 72 hr DFMO (5 mM)-treated L1210 cells after exposure to 10 uM 1,12-dimethylspermine; format: functional, cell-based; conditions: Mus musculus
In short: (§2)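 L1210 cells held in 5 mM DFMO for 72 h before polyamine addition and through a further 72 h, refed at 72 h; controls without DFMO cultured 72 h in total. Intracellular polyamines reported as nmol/mg protein (detection limit 0.2). Mean ± SD from at least four separate experiments.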

[5] = system: SV3T3; assay: Compound level in 96 hr DFMO (5 mM)-treated SV3T3 cells after exposure to 10 uM 1,12-dimethylspermine; format: functional, cell-based; conditions: Mus musculus
[6] = system: SV3T3; assay: Compound level in 96 hr DFMO (5 mM)-treated SV3T3 cells after exposure to 25 uM 1,12-dimethylspermine; format: functional, cell-based; conditions: Mus musculus
[7] = system: SV3T3; assay: Compound level in 72 hr DFMO (5 mM)-treated SV3T3 cells after exposure to 1 uM 1,12-dimethylspermine; conditions: Mus musculus
[8] = system: HT-29; assay: Compound level in 72 hr DFMO (5 mM)-treated HT-29 cells after exposure to 25 uM 1-methylspermidine; format: functional, cell-based; conditions: Homo sapiens
In short: (§3)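 HT29 cells pretreated with 5 mM DFMO for 120 h, then polyamine added and culture continued with DFMO for 72 h (experiment A); refed at 96 h. Cellular polyamine content given as nmol/mg protein (detection limit 0.2). SD from at least four separate experiments.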

[9] = system: HT-29; assay: Compound level in 72 hr DFMO (5 mM)-treated HT-29 cells after exposure to 10 uM 1-methylspermidine; format: functional, cell-based; conditions: Homo sapiens; in short: as §3
[10] = system: HT-29; assay: Compound level in 72 hr DFMO (5 mM)-treated HT-29 cells after exposure to 10 uM 1-methylspermine; format: functional, cell-based; conditions: Homo sapiens; in short: as §3
[11] = system: L1210; assay: Compound level in 72 hr DFMO (5 mM)-treated L1210 cells after exposure to 10 uM 1-methylspermidine; format: functional, cell-based; conditions: Mus musculus; in short: as §2
[12] = system: SV3T3; assay: Compound level in 72 hr DFMO (5 mM)-treated SV3T3 cells after exposure to 25 uM 1-methylspermidine; format: functional, cell-based; conditions: Mus musculus
In short: (§4)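 SV-3T3 fibroblasts (experiment A) held in 5 mM DFMO for 72 h before polyamine addition and throughout a further 72 h. Intracellular polyamines expressed as nmol/mg protein (detection limit 0.05). SD from at least four separate experiments, or duplicate where no SD is given.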

[13] = system: SV3T3; assay: Compound level in 72 hr DFMO (5 mM)-treated SV3T3 cells after exposure to 25 uM 1-methylspermine; format: functional, cell-based; conditions: Mus musculus; in short: as §4
[14] = system: SV3T3; assay: Compound level in 72 hr DFMO (5 mM)-treated SV3T3 cells after exposure to 1 uM 1-methylspermidine; format: functional, cell-based; conditions: Mus musculus; in short: as §4
[15] = system: SV3T3; assay: Compound level in 72 hr DFMO (5 mM)-treated SV3T3 cells after exposure to 1 uM 1-methylspermine; format: functional, cell-based; conditions: Mus musculus; in short: as §4
[16] = system: SV3T3; assay: Compound level in 72 h DFMO (5 mM)-treated SV3T3 cells after exposure to 10 uM 1-methylspermidine; format: functional, cell-based; conditions: Mus musculus; in short: as §4
[17] = system: SV3T3; assay: Compound level in 72 hr DFMO (5 mM)-treated SV3T3 cells after exposure to 10 uM 1-methylspermine; format: functional, cell-based; conditions: Mus musculus; in short: as §4
[18] = system: HT-29; assay: Compound level in 72 hr DFMO (5 mM)-treated HT-29 cells after exposure to 25 uM 1-methylspermine; format: functional, cell-based; conditions: Homo sapiens; in short: as §3
[19] = system: L1210; assay: Compound level in 72 hr DFMO (5 mM)-treated L1210 cells after exposure to 10 uM 1-methylspermine; format: functional, cell-based; conditions: Mus musculus; in short: as §2

tR [1] [min]	Structure (SMILES)	Level (nM (mg of protein)-1) [2]	Level (nM (mg of protein)-1) [3]	Level (nM (mg of protein)-1) [4]	Level (nM (mg of protein)-1) [5]	Level (nM (mg of protein)-1) [6]	Level (nM (mg of protein)-1) [7]	Level (nM (mg of protein)-1) [8]	Level (nM (mg of protein)-1) [9]	Level (nM (mg of protein)-1) [10]	Level (nM (mg of protein)-1) [11]	Level (nM (mg of protein)-1) [12]	Level (nM (mg of protein)-1) [13]	Level (nM (mg of protein)-1) [14]	Level (nM (mg of protein)-1) [15]	Level (nM (mg of protein)-1) [16]	Level (nM (mg of protein)-1) [17]	Level (nM (mg of protein)-1) [18]	Level (nM (mg of protein)-1) [19]
40.9	CC(N)CCNCCCCNCCC(C)N (configuration not stated)	17.3	18.2	61.9	29.4	24.8	4.2	–	–	–	–	–	–	–	–	–	–	–	–
34.5	CC(N)CCNCCCCN (configuration not stated)	–	–	–	1.2	–	–	16.8	13.3	0.2	67.2	31.2	0.4	11.8	0.6	26.8	2.7	–	–
40.5	CC(N)CCNCCCCNCCCN (configuration not stated)	–	–	–	–	–	–	8.6	7.8	21.3	7.8	4.4	33.1	2.4	11.8	4.2	33.7	24.2	63.4
